# Bioassay records from PubChem BioAssay.
# Hits are enriched below; roughly 1.2% of the tested compounds scored in any of these assays.
# CaV13 FRET inh: Disruptors of the CACNA1D IQ motif to Ca2+-dependent inactivation inhibitor domain association, primary screening, Förster resonance energy transfer in intact living … | 340,000 compounds, 0.098% hits | AID 743397 | HEK cells, CFP/YFP FRET ICDI-IQ, plate reader, 10 min; percent FRET-ratio fall versus neutral wells | inhibition, % at 12.3 µM;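 active means mean replicate inhibition of at least 30% and at least 1% of replicates passing that level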;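 further: 0% = median of the neutral control wells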
# SR-BI DiI-HDL act: activators of SR-BI mediated DiI-HDL uptake, primary screen, ldlA[mSR-BI] CHO cells, DiI fluorescence. 3 h; 100 = double the neutral-control signal. activation, % at 12.5 µM. 320,000 compounds, 0.096% hits. AID 504775, 2011;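 active means mean replicate activation of at least 60% and every replicate at or above 60%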;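 further: 0% = median plate neutral-control signal and 100% = twice that signal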
#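 Test system: SR-BI-overexpressing, LDLR-lacking CHO cells; Medium: Ham's F12 with 0.5% BSA, HEPES 25 mM, pH 7.4; Schedule: 3 h, 37 °C; Technique: bottom-read fluorescence, 550/595 nm.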
# SR-BI DiI inh: inhibitors of SR-BI mediated HDL lipid uptake, primary screen, ldlA[mSR-BI] cells, fluorescence, single point | 320,000 compounds, 0.96% hits | inhibition, % at 12.5 µM | ldlA[mSR-BI] CHO cells, DiI-HDL uptake fluorescence, 3 h | Scavenger receptor class B member 1 (Mus musculus), Q61009;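 active means mean replicate inhibition of at least 70% and a set share of replicates each scoring 70 or more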;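 further: 0% = median of neutral control wells and 100% = median of positive control wells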
# Target sequence (Q61009 whole entry, looked up): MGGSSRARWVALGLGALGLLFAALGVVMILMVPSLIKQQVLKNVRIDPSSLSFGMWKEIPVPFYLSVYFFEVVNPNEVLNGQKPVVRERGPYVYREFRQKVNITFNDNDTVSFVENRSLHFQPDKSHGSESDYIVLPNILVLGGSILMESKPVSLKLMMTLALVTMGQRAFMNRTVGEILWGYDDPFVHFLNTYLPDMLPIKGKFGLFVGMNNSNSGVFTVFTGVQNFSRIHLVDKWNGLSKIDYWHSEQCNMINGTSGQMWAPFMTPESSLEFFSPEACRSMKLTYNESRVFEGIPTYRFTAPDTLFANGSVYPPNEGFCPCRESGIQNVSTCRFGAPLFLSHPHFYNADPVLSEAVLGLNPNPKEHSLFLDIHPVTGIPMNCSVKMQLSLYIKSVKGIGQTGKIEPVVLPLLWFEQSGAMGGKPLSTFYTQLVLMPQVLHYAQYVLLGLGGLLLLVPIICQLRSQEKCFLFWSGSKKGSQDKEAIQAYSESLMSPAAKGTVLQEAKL
# FN deposition inh: inhibitors of fibronectin matrix deposition, primary screen, AH1F cells, Alexa488-fibronectin fluorescence, plate reader; AH1F fibroblasts, overnight; 350,000 compounds, 0.086% hits; AID 743247, 2014; inhibition, % at 12.6 µM;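 active means mean inhibition across replicates of 30% or more, regardless of how many single replicates reach that level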;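 further: positive control wells lacked labelled fibronectin entirely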
#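 Schedule: 1 h cell adhesion before compound, then overnight fibronectin incubation; test system: AH1F fibroblast monolayer depositing Alexa488-labelled fibronectin into matrix; quantity: 10000 AH1F cells per well; probe or stimulus: fluorescent fibronectin at 24 nM final; signal: fluorescence, ex 485 nm, em 525 nm; evaluation: percent inhibition as loss of matrix-bound fibronectin fluorescence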
# Efflux pump inh: inhibitors of Candida efflux pumps in yeast, primary screen, S. cerevisiae, Nile Red, multiplex; 330,000 compounds, 0.44% hits; inhibition, % at 10 µM; S. cerevisiae Candida pump triplex; AID 485275, 2010;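 active means plate passing quality check with inhibition over a set limit, or well fluorescence over plate mean plus 4 SD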;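 further: Nile Red retained in pooled yeast measured as flow cytometry median fluorescence; 0% = buffer negative control and 100% = Enniatin B positive control; higher means more Nile Red kept so more efflux inhibition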
# Active calls of the source: *; . = no result shown; ! = not confirmed by another sample.
SMILES,CaV13 FRET inh,SR-BI DiI-HDL act,SR-BI DiI inh,FN deposition inh,Efflux pump inh
Cc1ccc(OC(=O)N(C)C[C@@H]2OCc3ccccc3-c3c(n(C)c4ccccc34)C(=O)N([C@@H](C)CO)C[C@H]2C)cc1,.,.,.,1.4,.
CC(=O)c1ccc2c(c1)C1C(Cl)C(Sc3ccccc3[N+](=O)[O-])CC1C(c1ccccc1[N+](=O)[O-])N2 (centres undefined),-5.0,-73.1,73.1*,-6.5,0.1
Cc1ccccc1-n1c(O)c(/C=N/NC(=O)c2ccccc2O)c(=O)[nH]c1=S,-14.4,-109.1,109.1*,3.7,0.1
CC[C@H](C)[C@@H]1NC(=O)CNC(=O)c2csc(n2)[C@H](C(C)(C)O)OC(=O)C(C)(C)[C@H](CCCC(C)(Cl)Cl)OC(=O)c2csc1n2,-3.1,.,.,48.1*,.
O=C(N/N=C/c1c(O)n(Cc2ccc(F)cc2)c(=O)[nH]c1=O)c1ccccc1,-4.5,-74.8,74.8*,13.3,0.0
COc1ccc(C(CC(C)=O)c2c(O)c3ccccc3oc2=O)cc1OC (centres undefined),-5.4,.,.,.,.
CCN1CCN(C(=O)COc2ccc3oc4c(c3c2)CCCC4)CC1,-4.7,-71.9,71.9*,1.4,0.0
CC1(C)C(C(=O)N2CCN(c3ccc(Cl)cc3)CC2)C1(C)C,-1.5,-5.4,5.4,-4.2,-0.1
O=c1[nH]c2ccccc2n1C1CCN(C(CCc2ccccc2)c2nnnn2Cc2ccccc2)CC1 (centres undefined),-4.9,.,.,40.7*,.
O=C(N/N=C/c1c(O)n(C2CC2)c(=S)[nH]c1=O)c1ccccc1O,-1.3,-92.3,92.3*,3.4,-0.2
CCc1ccc(N2C(=O)NC(=O)C(Cc3ccc(OC)cc3OC)C2=O)cc1 (centres undefined),0.9,-83.6,83.6*,.,0.0
CCN1CCN(C(=O)COc2ccc(S(=O)(=O)NC(C)C)cc2)CC1,-7.8,25.2,-25.2,.,0.0
CC(=O)O[C@@H]1/C=C/[C@](C)(O)C[C@@H](C)C/C=C/[C@H]2[C@H](O)C(C)=C(C)[C@H]3[C@H](Cc4ccccc4)NC(=O)[C@@]123,.,.,.,.,-0.2
CC/C(CC(c1ccccc1)c1c(O)c2ccccc2oc1=O)=N\NC(N)=S (centres undefined),-4.8,-80.4,80.4*,-3.7,1.0
CC(=O)N1C[C@@H]2C(c3ccc(Br)cc3)[C@H](C1)N2CC1CC1 (some centres undefined),.,.,.,-10.6,.
COC(=O)C1CN(C#N)N(c2ccc(Cl)cc2)C12c1ccccc1-c1ccccc12 (centres undefined),.,-127.4,127.4*,.,0.1
CC1Oc2cc3c(-c4c(O)cc(O)c5c(O)c6c(cc45)OC(C)C(C)C6=O)c(O)cc(O)c3c(O)c2C(=O)C1C (centres undefined),.,-80.3,80.3*,.,-0.1
O=C1C(=O)c2ccccc2-c2ccccc21,-4.6,-19.9,19.9,56.4*,0.1
O=[N+]([O-])c1ccc(N2CCNCC2)c(Cl)c1,-3.9,-78.2,78.2*,-3.9,-0.1
CNc1cc(Cl)c2nonc2c1[N+](=O)[O-],-9.3,9.2,-9.2,48.6*,.
CC(C)(C)c1ccc(O)c(N=Cc2c(O)ccc3ccccc23)c1,-25.6,-113.4,113.3*,-2.9,-0.1
O=C(N/N=C/c1c(O)n(-c2ccccc2)c(=S)[nH]c1=O)c1ccccc1,-4.5,-61.1,61.0,4.3,0.2
c1cc(-c2ccc(C3[C@H]4CNC[C@@H]3N4CC3CC3)cc2)ccn1 (some centres undefined),.,.,.,2.5,.
Cc1cc([N+](=O)[O-])c(Cl)cc1NC(=O)C(C)C,-4.2,-8.9,8.9,1.8,0.3
C=C1[C@@H](C)[C@H]2[C@H](Cc3ccccc3)NC(=O)[C@]23OC(=O)/C=C/[C@H](O)CCC[C@@H](C)C/C=C/[C@H]3[C@@H]1O,-5.2,-12.1,12.1,35.1*!,0.0
C=C1C(C)C2C(Cc3ccccc3)NC(=O)C23C(OC(C)=O)C=CC(C)(O)CC(C)CC=CC3C1O (centres undefined),-6.6,13.7,-13.7,45.0*,.
